Experimental data as given in ChEMBL document CHEMBL5385966, “Synthesis and biological evaluation of new naphthalimide-thiourea derivatives as potent antimicrobial agents active against multidrug-resistant Staphylococcus aureus and Mycobacterium tuberculosis” (RSC Med Chem, 2024).
Values after ≈ are worked out from the molar mass of the structure shown. Active and inactive are the calls of the source. The rule behind the calls is not given here.

Tests used:
[1] = tested on: Staphylococcus aureus; experiment: Antibacterial activity against methicillin/ceftriaxone/meropenem/vancomycin/teicoplanin-resistant Staphylococcus aureus VRS12 clinical isolate assessed as bacterial growth inhibition incubated for 16 to 18 hrs by CLSI based antibiotic susceptibility testing method; format: functional; settings: time 16-18 hrs
In short: (§1)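 Broth microdilution in cation-adjusted Mueller-Hinton broth. Compounds were tested at […], with levofloxacin as reference and medium-only controls. Plates were incubated at 37 °C for 16-18 h. MIC was the lowest concentration with no visible growth; three independent determinations, each in duplicate.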

[2] = tested on: Staphylococcus aureus; experiment: Antibacterial activity against methicillin/ceftriaxone/meropenem-resistant Staphylococcus aureus NRS10193 clinical isolate assessed as bacterial growth inhibition incubated for 16 to 18 hrs by CLSI based antibiotic susceptibility testing method; format: functional; settings: time 16-18 hrs; in short: as §1
[3] = tested on: Staphylococcus aureus; experiment: Bactericidal activity against Staphylococcus aureus ATCC 29213 assessed as reduction in remnant bacterial cells at 10 times MIC measured for 24 hrs by time-kill assay; format: functional
In short: (§2)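 Time-kill assay: S. aureus ATCC 29213 at ~10⁶ cfu/mL in MHB, exposed to 1X and 10X MIC at 37 °C, in triplicate. Samples taken at 0, 1, 6 and 24 h were serially diluted in PBS and plated on TSA for 18-20 h at 37 °C. Surviving cfu/mL were counted against untreated controls.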

[4] = tested on: Mycobacteroides chelonae; experiment: Antimycobacterial activity against Mycobacteroides chelonae ATCC 35752 assessed as bacterial growth inhibition incubated for 72 hrs by resazurin dye based broth microdilution method; format: functional, organism-based
In short: (§3)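 Broth microdilution in Middlebrook 7H9 with 10% ADC-Tween-80 (0.2% glycerol, 0.05% Tween-80), inoculum ~10⁶ cfu/mL. Compounds came from 10 mg/mL DMSO stocks and were tested as two-fold serial dilutions at 37 °C, 7 days for M. tuberculosis H37Rv and 72 h for NTM. Growth was read visually with PrestoBlue resazurin dye; MIC was the lowest concentration preventing growth. Triplicate determinations, each in duplicate.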

[5] = tested on: Staphylococcus aureus; experiment: Bactericidal activity against Staphylococcus aureus ATCC 29213 assessed as reduction in remnant bacterial cells measured for 24 hrs by time-kill assay; format: functional, organism-based; in short: as §2
[6] = tested on: Mycolicibacterium fortuitum; experiment: Antimycobacterial activity against Mycobacterium fortuitum ATCC 6841 assessed as bacterial growth inhibition incubated for 72 hrs by resazurin dye based broth microdilution method; format: functional, organism-based; in short: as §3
[7] = tested on: Staphylococcus aureus; experiment: Antibacterial activity against methicillin/ceftriaxone/meropenem-resistant Staphylococcus aureus NRS10191 clinical isolate assessed as bacterial growth inhibition incubated for 16 to 18 hrs by CLSI based antibiotic susceptibility testing method; format: functional; settings: time 16-18 hrs; in short: as §1
[8] = tested on: Pseudomonas aeruginosa; experiment: Antibacterial activity against Pseudomonas aeruginosa ATCC 27853 assessed as bacterial growth inhibition incubated for 16 to 18 hrs by CLSI based antibiotic susceptibility testing method; format: functional, organism-based; settings: time 16-18 hrs; in short: as §1
[9] = tested on: Staphylococcus aureus; experiment: Antibacterial activity against methicillin/ceftriaxone/meropenem-resistant Staphylococcus aureus NRS10129 clinical isolate assessed as bacterial growth inhibition incubated for 16 to 18 hrs by CLSI based antibiotic susceptibility testing method; format: functional; settings: time 16-18 hrs; in short: as §1
[10] = tested on: Mycobacterium tuberculosis; experiment: Antimycobacterial activity against Mycobacterium tuberculosis H37Rv ATCC 27294 assessed as bacterial growth inhibition incubated for 7 days by resazurin dye based broth microdilution method; format: functional; settings: H37Rv ATCC 27294, 168 h, time 7 day; in short: as §3
[11] = tested on: Staphylococcus aureus; experiment: Antibacterial activity against methicillin/ceftriaxone/meropenem-resistant Staphylococcus aureus NRS10186 clinical isolate assessed as bacterial growth inhibition incubated for 16 to 18 hrs by CLSI based antibiotic susceptibility testing method; format: functional; settings: time 16-18 hrs; in short: as §1
[12] = tested on: Staphylococcus aureus; experiment: Antibacterial activity against methicillin/ceftriaxone-resistant Staphylococcus aureus NRS10194 clinical isolate assessed as bacterial growth inhibition incubated for 16 to 18 hrs by CLSI based antibiotic susceptibility testing method; format: functional; settings: time 16-18 hrs; in short: as §1
[13] = tested on: Escherichia coli; experiment: Antibacterial activity against Escherichia coli ATCC 25922 assessed as bacterial growth inhibition incubated for 16 to 18 hrs by CLSI based antibiotic susceptibility testing method; format: functional, organism-based; settings: time 16-18 hrs; in short: as §1
[14] = Selectivity index, ratio of CC50 for African green monkey Vero cells to MIC for Staphylococcus aureus ATCC 29213; format: toxicity, cell-based; settings: read-out: Selectivity Index
[15] = Cytotoxicity against African green monkey Vero cells by MTT assay; format: toxicity, cell-based; settings: chlorocebus sabaeus
In short: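 Vero cells were seeded at ~10³ per well at 37 °C, 5% CO2. After 24 h, compounds were added at 5-100 mg/L for 72 h. […] was added for 4 h, formazan was dissolved in DMSO and read at 540 nm. CC50 was taken as the lowest concentration reducing viability by 50%; doxorubicin was the positive control; triplicate.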

[16] = tested on: Staphylococcus aureus; experiment: Antibacterial activity against methicillin/ceftriaxone/meropenem/gentamycin/linezolid-resistant Staphylococcus aureus NRS10119 clinical isolate assessed as bacterial growth inhibition incubated for 16 to 18 hrs by CLSI based antibiotic susceptibility testing method; format: functional; settings: time 16-18 hrs; in short: as §1
[17] = tested on: Staphylococcus aureus; experiment: Antibacterial activity against Staphylococcus aureus ATCC 29213 assessed as bacterial growth inhibition incubated for 16 to 18 hrs by CLSI based antibiotic susceptibility testing method; format: functional; settings: time 16-18 hrs; in short: as §1
[18] = tested on: Staphylococcus aureus; experiment: Antibacterial activity against methicillin-sensitive Staphylococcus aureus ATCC 29213 clinical isolate assessed as bacterial growth inhibition incubated for 16 to 18 hrs by CLSI based antibiotic susceptibility testing method; format: functional; settings: time 16-18 hrs; in short: as §1
[19] = tested on: Staphylococcus aureus; experiment: Antibacterial activity against methicillin/ceftriaxone/meropenem/vancomycin/teicoplanin-resistant Staphylococcus aureus VRS4 clinical isolate assessed as bacterial growth inhibition incubated for 16 to 18 hrs by CLSI based antibiotic susceptibility testing method; format: functional; settings: time 16-18 hrs; in short: as §1
[20] = tested on: Mycobacteroides abscessus; experiment: Antimycobacterial activity against Mycobacterium abscessus ATCC 19977 assessed as bacterial growth inhibition incubated for 72 hrs by resazurin dye based broth microdilution method; format: functional, organism-based; in short: as §3
[21] = tested on: Staphylococcus aureus; experiment: Antibacterial activity against methicillin/ceftriaxone/meropenem/gentamycin/vancomycin/teicoplanin-resistant Staphylococcus aureus VRS1 clinical isolate assessed as bacterial growth inhibition incubated for 16 to 18 hrs by CLSI based antibiotic susceptibility testing method; format: functional; settings: time 16-18 hrs; in short: as §1
[22] = tested on: Staphylococcus aureus; experiment: Antibacterial activity against methicillin/ceftriaxone/meropenem/gentamycin/linezolid-resistant Staphylococcus aureus NRS10100 clinical isolate assessed as bacterial growth inhibition incubated for 16 to 18 hrs by CLSI based antibiotic susceptibility testing method; format: functional; settings: time 16-18 hrs; in short: as §1
[23] = tested on: Klebsiella pneumoniae; experiment: Antibacterial activity against Klebsiella pneumoniae BAA 1705 assessed as bacterial growth inhibition incubated for 16 to 18 hrs by CLSI based antibiotic susceptibility testing method; format: functional, organism-based; settings: time 16-18 hrs; in short: as §1
[24] = tested on: Staphylococcus aureus; experiment: Antibacterial activity against methicillin/ceftriaxone/meropenem-resistant Staphylococcus aureus NRS10198 clinical isolate assessed as bacterial growth inhibition incubated for 16 to 18 hrs by CLSI based antibiotic susceptibility testing method; format: functional; settings: time 16-18 hrs; in short: as §1
[25] = tested on: Staphylococcus aureus; experiment: Antibacterial activity against methicillin/ceftriaxone/meropenem-resistant Staphylococcus aureus NRS10192 clinical isolate assessed as bacterial growth inhibition incubated for 16 to 18 hrs by CLSI based antibiotic susceptibility testing method; format: functional; settings: time 16-18 hrs; in short: as §1
[26] = tested on: Acinetobacter baumannii; experiment: Antibacterial activity against Acinetobacter baumannii BAA 1605 assessed as bacterial growth inhibition incubated for 16 to 18 hrs by CLSI based antibiotic susceptibility testing method; format: functional, organism-based; settings: time 16-18 hrs; in short: as §1
[27] = tested on: Staphylococcus aureus; experiment: Antimicrobial activity against methicillin-resistant Staphylococcus aureus assessed as microbial growth inhibition by NCCLS based assay; format: functional
[28] = tested on: Staphylococcus aureus; experiment: Antimicrobial activity against Staphylococcus aureus assessed as microbial growth inhibition; format: functional
[29] = tested on: Staphylococcus aureus; experiment: Antimicrobial activity against methicillin-resistant Staphylococcus aureus Newman assessed as microbial growth inhibition; format: functional

Row | Compound | MIC [1] | MIC [2] | Activity [3] | growth inhibition (GI) [4] | Activity [5] | growth inhibition (GI) [6] | MIC [7] | growth inhibition (GI) [8] | MIC [9] | MIC [10] | MIC [11] | MIC [12] | growth inhibition (GI) [13] | selectivity ratio [14] | CC50 [15] | MIC [16] | MIC [17] | MIC [18] | MIC [19] | growth inhibition (GI) [20] | also measured
1 | O=C(CN1C(=O)c2cccc3cccc(c23)C1=O)N1CCC(NC(=S)NC2CCCC2)CC1 | 0.06 µg/mL (≈ 0.129 µM) | 0.06 µg/mL (≈ 0.129 µM) | ~5 log10CFU/ml | inactive | Dose-Dependent Effect | inactive | 0.06 µg/mL (≈ 0.129 µM) | inactive | 0.06 µg/mL (≈ 0.129 µM) | > 64 µg/mL | 0.06 µg/mL (≈ 0.129 µM) | 0.06 µg/mL (≈ 0.129 µM) | inactive | > 3200 | > 100 µg/mL | 0.06 µg/mL (≈ 0.129 µM) | 0.031 µg/mL (≈ 0.0667 µM) | 0.06 µg/mL (≈ 0.129 µM) | 0.06 µg/mL (≈ 0.129 µM) | inactive | MIC [21]: 0.06 µg/mL (≈ 0.129 µM); MIC [22]: 0.06 µg/mL (≈ 0.129 µM); growth inhibition (GI) [23]: inactive; MIC [24]: 0.06 µg/mL (≈ 0.129 µM); MIC [25]: 0.06 µg/mL (≈ 0.129 µM); growth inhibition (GI) [26]: inactive
2 | CCNc1ccc2c3c(cccc13)C(=O)N(CC(O)Cn1c([N+](=O)[O-])cnc1C)C2=O (stereo not given) |  |  |  |  |  |  |  |  |  |  |  |  |  |  |  |  |  |  |  |  | MIC [27]: 40 µM (≈ 16.9 µg/mL)
3 | CCCCCc1nnc(NC(=S)NS(=O)(=O)c2ccc(C)cc2)s1 |  |  |  |  |  |  |  |  |  |  |  |  |  |  |  |  |  |  |  |  | MIC [28]: 0.78 µg/mL (≈ 2.03 µM)
4 | S=C(Nc1ccc(Cl)cc1)n1ccc(OCc2ccccc2)n1 |  |  |  |  |  |  |  |  |  |  |  |  |  |  |  |  |  |  |  |  | MIC [29]: 0.15 µM (≈ 0.0516 µg/mL)
5 | O=C1c2cccc3cccc(c23)C(=O)N1CCN1CCN(C(=S)NC2CCCCC2)CC1 | 0.5 µg/mL (≈ 1.11 µM) | 0.25 µg/mL (≈ 0.555 µM) | ~5 log10CFU/ml | inactive | Dose-Dependent Effect | inactive | 0.25 µg/mL (≈ 0.555 µM) | inactive | 0.25 µg/mL (≈ 0.555 µM) | 4 µg/mL (≈ 8.88 µM) | 0.25 µg/mL (≈ 0.555 µM) | 0.25 µg/mL (≈ 0.555 µM) | inactive | > 160 | > 20 µg/mL | 0.25 µg/mL (≈ 0.555 µM) | 0.125 µg/mL (≈ 0.277 µM) | 0.25 µg/mL (≈ 0.555 µM) | 0.25 µg/mL (≈ 0.555 µM) | inactive | MIC [21]: 0.25 µg/mL (≈ 0.555 µM); MIC [22]: 0.25 µg/mL (≈ 0.555 µM); growth inhibition (GI) [23]: inactive; MIC [24]: 0.25 µg/mL (≈ 0.555 µM); MIC [25]: 0.25 µg/mL (≈ 0.555 µM); growth inhibition (GI) [26]: inactive
